Laboratory results from ChEMBL document CHEMBL4130550, “Antiproliferative Dimeric Aporphinoid Alkaloids from the Roots of Thalictrum cultratum” (J Nat Prod, 2017).
Calls of active or inactive are those of the source. No cut-off for these calls is given here.

Experiments:
HL-60 [1] = experiment: Induction of apoptosis in human HL60 cells assessed as necrotic cells at 1.5 uM after 72 hrs by Annexin-V-FITC/propidium iodide staining based flow cytometric method (reference value: 0.47%); format: functional
HL-60 [2] = experiment: Induction of apoptosis in human HL60 cells assessed as early apoptotic cells at 1.5 uM after 24 hrs by Annexin-V-FITC/propidium iodide staining based flow cytometric method (reference value: 2.8%); format: functional
HL-60 [3] = experiment: Induction of apoptosis in human HL60 cells assessed as early apoptotic cells at 1.5 uM after 24 hrs by Annexin-V-APC/7-AAD staining based flow cytometric method (reference value: 2.26%); format: functional
Method in brief: (§1)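 HL-60 are seeded overnight in six-well plates, then treated in triplicate with 0.06, 0.3 or 1.5 μM, or untreated, for 24 h. Cells are washed in PBS and taken up in annexin V binding buffer. Annexin V-APC is added for 15 min in the dark at 25 °C, and 7-AAD just before flow cytometry. Early apoptosis is annexin V-APC only; late apoptosis is annexin V-APC/7-AAD.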

HL-60 [4] = experiment: Induction of apoptosis in human HL60 cells assessed as late apoptotic cells at 1.5 uM after 48 hrs by Annexin-V-FITC/propidium iodide staining based flow cytometric method (reference value: 2.53%); format: functional
HL-60 [5] = experiment: Induction of mitochondrial membrane potential loss in human HL60 cells assessed as intact mitochondrial membrane potential at 1.5 uM after 24 hrs by JC1 staining based flow cytometric method (reference value: 99.42%); format: functional
HL-60 [6] = experiment: Induction of apoptosis in human HL60 cells assessed as live cells at 1.5 uM after 24 hrs by Annexin-V-APC/7-AAD staining based flow cytometric method (reference value: 95.31%); format: functional; method in brief: as §1
HL-60 [7] = experiment: Induction of apoptosis in human HL60 cells assessed as live cells at 1.5 uM after 72 hrs by Annexin-V-FITC/propidium iodide staining based flow cytometric method (reference value: 94.19%); format: functional
HL-60 [8] = experiment: Induction of morphological changes in human HL60 cells assessed as cell shrinkage at 0.06 to 1.5 uM after 24 hrs by Hoechst 33258 staining based fluorescence microscopic analysis; format: functional
HL-60 [9] = experiment: Induction of mitochondrial membrane potential loss in human HL60 cells assessed as collapse of the mitochondrial membrane potential at 0.3 uM after 24 hrs by JC1 staining based flow cytometric method (reference value: 0.58%); format: functional
HL-60 [10] = experiment: Induction of apoptosis in human HL60 cells assessed as necrotic cells at 1.5 uM after 24 hrs by Annexin-V-FITC/propidium iodide staining based flow cytometric method (reference value: 0.47%); format: functional
HL-60 [11] = experiment: Cell cycle arrest in human HL60 cells assessed as accumulation at S phase at 0.06 uM after 24 hrs by propidium iodide staining based flow cytometric method (reference value: 25.75%); format: functional
HL-60 [12] = experiment: Induction of apoptosis in human HL60 cells assessed as late apoptotic cells at 1.5 uM after 24 hrs by Annexin-V-FITC/propidium iodide staining based flow cytometric method (reference value: 2.53%); format: functional
HL-60 [13] = experiment: Induction of apoptosis in human HL60 cells assessed as late apoptotic cells at 1.5 uM after 24 hrs by Annexin-V-APC/7-AAD staining based flow cytometric method (reference value: 1.99%); format: functional; method in brief: as §1
HL-60 [14] = experiment: Induction of mitochondrial membrane potential loss in human HL60 cells assessed as collapse of the mitochondrial membrane potential at 0.06 uM after 24 hrs by JC1 staining based flow cytometric method (reference value: 0.58%); format: functional
HL-60 [15] = experiment: Induction of apoptosis in human HL60 cells assessed as early apoptotic cells at 1.5 uM after 72 hrs by Annexin-V-FITC/propidium iodide staining based flow cytometric method (reference value: 2.8%); format: functional
HL-60 [16] = experiment: Cell cycle arrest in human HL60 cells assessed as accumulation at G1 phase at 0.06 uM after 24 hrs by propidium iodide staining based flow cytometric method (reference value: 43.32%); format: functional
HL-60 [17] = experiment: Induction of mitochondrial membrane potential loss in human HL60 cells assessed as collapse of the mitochondrial membrane potential at 1.5 uM after 24 hrs by JC1 staining based flow cytometric method (reference value: 0.58%); format: functional
HL-60 [18] = experiment: Induction of apoptosis in human HL60 cells assessed as early apoptotic cells at 1.5 uM after 48 hrs by Annexin-V-FITC/propidium iodide staining based flow cytometric method (reference value: 2.8%); format: functional
HL-60 [19] = experiment: Induction of apoptosis in human HL60 cells assessed as early apoptotic cells at 0.06 uM after 24 hrs by Annexin-V-APC/7-AAD staining based flow cytometric method (reference value: 2.26%); format: functional; method in brief: as §1
HL-60 [20] = experiment: Cell cycle arrest in human HL60 cells assessed as accumulation at G2 phase at 1.5 uM after 24 hrs by propidium iodide staining based flow cytometric method (reference value: 30.93%); format: functional
HL-60 [21] = experiment: Induction of apoptosis in human HL60 cells assessed as late apoptotic cells at 0.3 uM after 24 hrs by Annexin-V-APC/7-AAD staining based flow cytometric method (reference value: 1.99%); format: functional; method in brief: as §1
HL-60 [22] = experiment: Induction of mitochondrial membrane potential loss in human HL60 cells assessed as intact mitochondrial membrane potential at 0.06 uM after 24 hrs by JC1 staining based flow cytometric method (reference value: 99.42%); format: functional
HL-60 [23] = experiment: Induction of apoptosis in human HL60 cells assessed as late apoptotic cells at 1.5 uM after 72 hrs by Annexin-V-FITC/propidium iodide staining based flow cytometric method (reference value: 2.53%); format: functional
HL-60 [24] = experiment: Induction of mitochondrial membrane potential loss in human HL60 cells assessed as intact mitochondrial membrane potential at 0.3 uM after 24 hrs by JC1 staining based flow cytometric method (reference value: 99.42%); format: functional
HL-60 [25] = experiment: Cell cycle arrest in human HL60 cells assessed as accumulation at S phase at 0.3 uM after 24 hrs by propidium iodide staining based flow cytometric method (reference value: 25.75%); format: functional
HL-60 [26] = experiment: Cell cycle arrest in human HL60 cells assessed as accumulation at G1 phase at 1.5 uM after 24 hrs by propidium iodide staining based flow cytometric method (reference value: 43.32%); format: functional
HL-60 [27] = experiment: Induction of apoptosis in human HL60 cells assessed as necrotic cells at 1.5 uM after 48 hrs by Annexin-V-FITC/propidium iodide staining based flow cytometric method (reference value: 0.47%); format: functional
HL-60 [28] = experiment: Induction of apoptosis in human HL60 cells assessed as necrotic cells at 0.3 uM after 24 hrs by Annexin-V-APC/7-AAD staining based flow cytometric method (reference value: 0.44%); format: functional; method in brief: as §1
HL-60 [29] = experiment: Induction of apoptosis in human HL60 cells assessed as late apoptotic cells at 0.06 uM after 24 hrs by Annexin-V-APC/7-AAD staining based flow cytometric method (reference value: 1.99%); format: functional; method in brief: as §1
HL-60 [30] = experiment: Antiproliferative activity against human HL60 cells after 72 hrs by tryphan blue staining based hematocytometric method; format: functional, cell-based; conditions: HL-60, 72 h
Method in brief: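 HL-60 (ATCC) in RPMI-1640 with 10% heat-inactivated FBS, 1 mM glutamine and penicillin/streptomycin, 37 °C, 5% CO2. Cells at 4.5 × 10^4 cells/mL are exposed to a concentration gradient (DMSO stock diluted in absolute EtOH) for 72 h. Trypan blue is added and total cells are counted on a hematocytometer. IC50 is the mean of three parallel experiments. Negative reference is 0.1% DMSO.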

IC50 (HL-60 [30]): 1080 nM
Compound: COc1cc2c(c(Oc3ccc(C[C@H]4c5cc(OC)c6c(c5CCN4C)OCO6)cc3)c1OC)C[C@H]1c3c(c(OC)c(OC)c(OC)c3-2)CCN1C
Activity (HL-60 [1]): 0.79% | Activity (HL-60 [2]): 14.79% | Activity (HL-60 [3]): 9% | Activity (HL-60 [4]): 17.69% | Activity (HL-60 [5]): 40.9% | Activity (HL-60 [6]): 35.77% | Activity (HL-60 [7]): 36.09% | Activity (HL-60 [8]): Active | Activity (HL-60 [9]): 33.5% | Activity (HL-60 [10]): 0.14% | Activity (HL-60 [11]): 31.66% | Activity (HL-60 [12]): 8.92% | Activity (HL-60 [13]): 47.95% | Activity (HL-60 [14]): 24.1% | Activity (HL-60 [15]): 31.46% | Activity (HL-60 [16]): 44.01% | Activity (HL-60 [17]): 59.1% | Activity (HL-60 [18]): 28.78% | Activity (HL-60 [19]): 8.57% | Activity (HL-60 [20]): 18.53% | Activity (HL-60 [21]): 6.3% | Activity (HL-60 [22]): 75.9% | Activity (HL-60 [23]): 31.66% | Activity (HL-60 [24]): 66.5% | Activity (HL-60 [25]): 42.51% | Activity (HL-60 [26]): 33.02% | Activity (HL-60 [27]): 0.57% | Activity (HL-60 [28]): 1.2% | Activity (HL-60 [29]): 8.18%
